The record followed here is ChEMBL document CHEMBL2346583, “Synthesis of new fluorinated, 2-substituted 5-pyrrolidinylsulfonyl isatin derivatives as caspase-3 and caspase-7 inhibitors: nonradioactive counterparts of putative PET-compatible apoptosis imaging agents” (Bioorg Med Chem, 2013).

pIC50: −log10 of the molar value.

The target of one assay is T1, Caspase-1 (Homo sapiens, UniProt P29466).
T1 sequence (P29466 whole entry): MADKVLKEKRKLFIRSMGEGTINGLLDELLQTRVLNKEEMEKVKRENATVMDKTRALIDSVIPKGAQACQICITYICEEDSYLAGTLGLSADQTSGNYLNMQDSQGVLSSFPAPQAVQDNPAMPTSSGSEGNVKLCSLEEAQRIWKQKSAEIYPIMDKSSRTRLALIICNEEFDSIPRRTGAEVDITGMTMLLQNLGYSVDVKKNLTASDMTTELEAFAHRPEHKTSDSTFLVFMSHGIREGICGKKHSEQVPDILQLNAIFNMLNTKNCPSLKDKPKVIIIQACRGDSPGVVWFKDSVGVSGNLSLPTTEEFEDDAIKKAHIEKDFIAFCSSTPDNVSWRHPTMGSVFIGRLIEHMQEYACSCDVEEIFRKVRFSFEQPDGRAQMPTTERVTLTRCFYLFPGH
Nature of the assay: Inhibition of human recombinant caspase 1 assessed as decrease in AMC release using Ac-Tyr-Val-Ala-Asp-AMC as substrate preincubated with enzyme for 10 mins prior to substrate addition measured after 10 mins by fluorescence microplate analysis. The gist of the method:
(§1)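 Recombinant human caspase at 0.5 units per assay (defined as 500 pmol substrate converted in 60 min), diluted in reaction buffer. Compounds in DMSO, tested at final concentrations from 500 µM down to 5 pM in tenfold steps. Enzyme and compound pre-incubated for 10 min at 37 °C. AMC peptide substrate then added to a final 10 µM and reacted for 10 min. IC50 obtained by nonlinear regression.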

The next assay has as its target T2, Caspase-6 (Homo sapiens, UniProt P55212).
T2 sequence (P55212 whole entry): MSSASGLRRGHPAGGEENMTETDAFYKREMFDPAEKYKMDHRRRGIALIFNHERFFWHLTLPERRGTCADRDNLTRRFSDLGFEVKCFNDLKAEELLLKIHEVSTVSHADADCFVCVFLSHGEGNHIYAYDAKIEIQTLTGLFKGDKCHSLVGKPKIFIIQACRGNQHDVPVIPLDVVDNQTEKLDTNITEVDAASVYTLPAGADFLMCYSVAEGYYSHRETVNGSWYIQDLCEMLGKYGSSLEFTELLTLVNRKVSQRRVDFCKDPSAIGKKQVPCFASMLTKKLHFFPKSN
As to the kind of experiment: Inhibition of human recombinant caspase 6 assessed as decrease in AMC release using Ac-Val-Glu-Ile-Asp-AMC as substrate preincubated with enzyme for 10 mins prior to substrate addition measured after 10 mins by fluorescence microplate analysis. The gist of the method:
as §1

A further assay addresses T3, Caspase-3 (Homo sapiens, UniProt P42574).
T3 sequence (P42574 whole entry): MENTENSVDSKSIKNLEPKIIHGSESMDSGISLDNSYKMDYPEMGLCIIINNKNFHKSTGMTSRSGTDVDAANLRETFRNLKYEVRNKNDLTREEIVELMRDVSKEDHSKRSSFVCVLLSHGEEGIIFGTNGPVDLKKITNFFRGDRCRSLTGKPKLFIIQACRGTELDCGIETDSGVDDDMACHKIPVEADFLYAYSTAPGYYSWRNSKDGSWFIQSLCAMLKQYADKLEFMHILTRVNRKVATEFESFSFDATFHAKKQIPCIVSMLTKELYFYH
As to the kind of experiment: Inhibition of human recombinant caspase 3 assessed as decrease in AMC release using Ac-Asp-Glu-Val-Asp-AMC as substrate preincubated with enzyme for 10 mins prior to substrate addition measured after 10 mins by fluorescence microplate analysis. The gist of the method: as §1

The target of a further assay is T4, Caspase-7 (Homo sapiens, UniProt P55210).
T4 sequence (P55210 whole entry): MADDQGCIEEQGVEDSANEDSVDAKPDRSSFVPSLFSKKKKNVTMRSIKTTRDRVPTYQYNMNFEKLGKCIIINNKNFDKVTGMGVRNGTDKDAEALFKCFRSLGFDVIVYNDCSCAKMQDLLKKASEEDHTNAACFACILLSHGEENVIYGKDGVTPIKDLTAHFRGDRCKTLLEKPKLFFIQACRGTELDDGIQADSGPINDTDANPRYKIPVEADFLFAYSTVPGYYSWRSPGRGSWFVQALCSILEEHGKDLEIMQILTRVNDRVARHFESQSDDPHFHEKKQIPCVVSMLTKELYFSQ
As to the kind of experiment: Inhibition of human recombinant caspase 7 assessed as decrease in AMC release using Ac-Asp-Glu-Val-Asp-AMC as substrate preincubated with enzyme for 10 mins prior to substrate addition measured after 10 mins by fluorescence microplate analysis. The gist of the method: as §1

On to `O=C1Nc2ccc(S(=O)(=O)N3CCC[C@H]3COCCF)cc2C1=O`, for which the pIC50 was 4.74 on Caspase-1, below 3.30 on Caspase-6, 6.46 at Caspase-3 and 5.88 on Caspase-7.

`COCCCC1CCCN1S(=O)(=O)c1ccc2c(c1)C(=O)C(=O)N2CCCCF` (racemic): the pIC50 was below 3.30 on Caspase-1, below 3.30 on Caspase-6, 6.74 on Caspase-3 and 7.47 on Caspase-7.

As for `COCC[C@@H]1CCCN1S(=O)(=O)c1ccc2c(c1)C(=O)C(=O)N2`, the pIC50 at Caspase-1 is 4.92; at Caspase-6, below 3.30; at Caspase-3, 6.46; on Caspase-7, 6.27.

Consider `CCCCN1C(=O)C(=O)c2cc(S(=O)(=O)N3CCC[C@H]3COCCF)ccc21`, for which the pIC50 was 4.61 on Caspase-1, below 3.30 on Caspase-6, 8.32 on Caspase-3 and 7.40 on Caspase-7.

Take `O=C1Nc2ccc(S(=O)(=O)N3CCC[C@H]3COCC(F)(F)F)cc2C1=O`: the negative logarithm of the IC50 (pIC50) is 4.83 at Caspase-1, below 3.30 on Caspase-6, 5.97 on Caspase-3 and 5.85 on Caspase-7.

With `O=C1C(=O)N(CCCCF)c2ccc(S(=O)(=O)N3CCC[C@H]3COCCF)cc21`, the pIC50 was 4.34 on Caspase-1, below 3.30 at Caspase-6, 7.13 at Caspase-3 and 8.01 on Caspase-7.

Turning to `CCOC[C@@H]1CCCN1S(=O)(=O)c1ccc2c(c1)C(=O)C(=O)N2CCCCF`, the pIC50 on Caspase-1 was below 3.30; on Caspase-6, below 3.30; at Caspase-3, 6.44; at Caspase-7 it was 6.66.

On to `CCOC[C@@H]1CCCN1S(=O)(=O)c1ccc2c(c1)C(=O)C(=O)N2`, for which the pIC50 at Caspase-1 was below 3.30; at Caspase-6, below 3.30; on Caspase-3, 5.95; on Caspase-7 it was 7.88.

Regarding `COCC[C@@H]1CCCN1S(=O)(=O)c1ccc2c(c1)C(=O)C(=O)N2CCCCF`, the pIC50 was 5.13 at Caspase-1, 5.99 on Caspase-6, 7.03 on Caspase-3 and 7.91 on Caspase-7.

`CCCCN1C(=O)C(=O)c2cc(S(=O)(=O)N3CCC[C@H]3COCC)ccc21`: the pIC50 on Caspase-1 is 4.74; at Caspase-6 it was 5.58; at Caspase-3, 7.59; at Caspase-7 it was 7.19.

Regarding `CCCCN1C(=O)C(=O)c2cc(S(=O)(=O)N3CCC[C@H]3COCC(F)(F)F)ccc21`, the pIC50 was 4.59 at Caspase-1, below 3.30 on Caspase-6, 7.33 at Caspase-3 and 8.13 at Caspase-7.

For `O=C1C(=O)N(CCCCF)c2ccc(S(=O)(=O)N3CCC[C@H]3COCC(F)(F)F)cc21`, the pIC50 at Caspase-1 was 4.51; on Caspase-6, below 3.30; at Caspase-3 it was 6.83; on Caspase-7 it was 6.58.

`CCCCN1C(=O)C(=O)c2cc(S(=O)(=O)N3CCCC3CCCOC)ccc21` (racemic): the pIC50 was below 3.30 at Caspase-1, below 3.30 at Caspase-6, 6.77 on Caspase-3 and 6.29 at Caspase-7.

Consider `CCCCN1C(=O)C(=O)c2cc(S(=O)(=O)N3CCC[C@H]3CCOC)ccc21`, for which the pIC50 was 4.81 at Caspase-1, below 3.30 on Caspase-6, 7.03 at Caspase-3 and 7.61 at Caspase-7.

Consider `COCCCC1CCCN1S(=O)(=O)c1ccc2c(c1)C(=O)C(=O)N2` (racemic), for which the pIC50 at Caspase-1 was 4.94; at Caspase-6, below 3.30; on Caspase-3 it was 5.80; at Caspase-7, 6.90.
